Assay outcomes (PubChem BioAssay)
Most compounds without a hit are left out; they make up all but 2.3% or so of the library.
LMPTP inh: LMPTP (human) inhibition. P24666. AID 651560. inhibition, % at 20 µM. recombinant LMPTP-A, OMFP fluorogenic substrate, fluorescence intensity. actives 0.22% (n = 360,000);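 active = compounds that cut the enzyme signal by at least half of the control window in the single-dose screen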;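 note: plate controls were DMSO wells with enzyme plus substrate for no effect and substrate without enzyme for full effect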
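Assay system: LMPTP-A phosphatase enzyme | Input: 0.625 nM enzyme | Also added: Fluorogenic phosphatase substrate OMFP at 400 µM final | Compound dosing: One test concentration per compound, 20 µM, with 3% DMSO overall | Schedule: 50 min enzyme reaction at room temperature, protected from light | Signal: Fluorescence intensity | Benchmarks: no-enzyme and uninhibited controls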
DNMT1 inh: blocks human DNA methyltransferase DNMT1; inhibition (reported as % activation of signal), % at 10 µM; P26358; DNMT1 molecular beacon, Hinp1I cleavage, fluorescence; actives 0.83% (n = 360,000); in the data active = inhibition above about 50%
Target sequence (P26358 504-1616 limits assumed): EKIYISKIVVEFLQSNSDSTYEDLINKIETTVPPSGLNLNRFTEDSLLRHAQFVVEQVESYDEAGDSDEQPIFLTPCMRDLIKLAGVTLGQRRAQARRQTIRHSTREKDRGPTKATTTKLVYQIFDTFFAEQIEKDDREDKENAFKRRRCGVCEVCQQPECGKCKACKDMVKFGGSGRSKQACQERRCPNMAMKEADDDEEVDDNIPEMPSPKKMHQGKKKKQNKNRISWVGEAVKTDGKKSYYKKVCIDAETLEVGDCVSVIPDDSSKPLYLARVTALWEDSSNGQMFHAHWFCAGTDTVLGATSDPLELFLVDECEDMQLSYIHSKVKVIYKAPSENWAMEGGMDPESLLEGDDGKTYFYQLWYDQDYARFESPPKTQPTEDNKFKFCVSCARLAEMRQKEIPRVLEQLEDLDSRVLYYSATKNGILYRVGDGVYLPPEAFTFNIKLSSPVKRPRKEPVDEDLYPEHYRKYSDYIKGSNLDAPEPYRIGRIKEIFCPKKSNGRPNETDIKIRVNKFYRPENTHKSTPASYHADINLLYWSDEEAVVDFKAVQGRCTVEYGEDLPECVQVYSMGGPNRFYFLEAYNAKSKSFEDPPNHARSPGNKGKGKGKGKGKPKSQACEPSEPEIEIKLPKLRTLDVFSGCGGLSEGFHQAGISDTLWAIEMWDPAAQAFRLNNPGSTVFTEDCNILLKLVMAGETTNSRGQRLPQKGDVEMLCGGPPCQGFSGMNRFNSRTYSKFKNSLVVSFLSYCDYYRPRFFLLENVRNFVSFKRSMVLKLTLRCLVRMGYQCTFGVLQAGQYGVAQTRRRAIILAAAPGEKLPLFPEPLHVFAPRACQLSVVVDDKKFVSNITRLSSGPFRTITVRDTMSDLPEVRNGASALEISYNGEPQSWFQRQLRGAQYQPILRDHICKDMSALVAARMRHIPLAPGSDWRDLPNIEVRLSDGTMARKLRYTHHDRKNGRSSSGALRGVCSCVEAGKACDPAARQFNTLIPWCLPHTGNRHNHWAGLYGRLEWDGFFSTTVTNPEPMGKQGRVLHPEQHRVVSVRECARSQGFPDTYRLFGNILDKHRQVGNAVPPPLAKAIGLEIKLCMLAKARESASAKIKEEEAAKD
SUMO1-SIM PPI: modulators of human SUMO1-mediated protein-protein interactions; SUMO1 binding to a labelled peptide, TR-FRET, 1 h; actives 0.33% (n = 360,000); AID 602429; P63165; inhibition, % at 20 µM; in the data active = inhibition above about 37%
STEP inh: blocks human striatal-enriched tyrosine phosphatase; P54829; recombinant STEP, OMFP fluorogenic substrate, fluorescence; inhibition, % at 20 µM; actives 0.25% (n = 360,000); AID 588621;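 active = inhibition at 20 µM, scaled per plate between control wells, above about 37%, limit read from the data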;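 note: 0% = DMSO with enzyme and substrate and 100% = substrate only without enzyme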
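Material: STEP (striatal-enriched tyrosine phosphatase) enzyme, cell-free; Compound dosing: 20 µM single dose in 1% DMSO; Technique: fluorescence read at 480 nm ex / 540 nm em; Times: reaction 20 min, ambient temperature; Medium: 50 mM Bis-Tris pH 6.0 with 2.5 mM DTT and 0.005% Tween 20; Also added: OMFP at 25 µM.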
Scp-1 inhibitor: blocks human Scp-1 phosphatase activity; Q9GZU7; Recombinant Scp1, phosphopeptide, malachite green phosphate absorbance; inhibition, % at 20 µM; actives 0.88% (n = 340,000); AID 493091;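 active = inhibition above about 50% at 20 µM, limit read from the data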;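 note: plate controls were DMSO wells with enzyme for no effect and wells lacking enzyme for full effect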
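Test system – truncated SCP-1 phosphatase (76-261aa) · Reagent – Phosphorylated 17-residue peptide substrate · Incubation – 45 min room-temperature reaction, 5 min colour, 30 min stabiliser · Detection – colorimetric phosphate reagent with accelerator and stabiliser, absorbance at 630 nm · Measure – % inhibition at 20 µM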
Rpn11 inh: blocks the human proteasome subunit Rpn11 | human 26S proteasome, Ub4-pepOG fluorescence polarization; 20S core pre-blocked with epoxomicin | inhibition, % at 20 µM | actives 0.59% (n = 360,000) | AID 588493;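 active = inhibition at 20 µM, scaled to each plate's controls, above about 33%, limit read from the data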
* marks the source's active call; other numbers are inactive results; / = no result given.

SMILES	LMPTP inh	DNMT1 inh	SUMO1-SIM PPI	STEP inh	Scp-1 inhibitor	Rpn11 inh
Cc1ccc(NC(=O)C2CCN(S(=O)(=O)c3cc([N+](=O)[O-])ccc3Cl)CC2)nc1	-1	8	-24	1	23	5
CCN(Cc1nc2ccccc2c(=O)[nH]1)C(=O)c1cccc(S(=O)(=O)N2CCc3ccccc32)c1	0	-8	-3	-2	5	-2
Cc1ccc(S(=O)(=O)N2[C@@H](c3ccc(Br)cc3)C(C(=O)O)=CC[C@H]2c2ccc(Cl)c(Cl)c2)cc1	2	6	40*	1	-14	24
O=C1C=C(NCc2ccccc2)c2ccccc2C1=O	10	84*	44*	5	-1	21
O=[N+]([O-])c1cc(CN2CCCC2)c2cccnc2c1O	74*	-9	1	9	35	-4
Cn1c(N)c(N2CCCCC2)c(=O)n(CC(=O)Nc2ccc(Cl)c(Cl)c2)c1=O	-1	-5	56*	-2	-3	3
C=CCOC(=O)c1[nH]c2c(c1C)C(=O)CC(c1ccco1)C2 (stereo unspecified)	/	/	/	/	60*	/
COc1ccc(CC2NCCC3=CC(=O)CCC32)cc1O (stereo unspecified)	7	-5	9	-2	2	2
O=c1nc2c(-c3cccc(Br)c3)n[nH]n2c2ccccc12	6	1	45*	-2	6	-4
CC(C)(C)NC(=O)COC(=O)CNC(=O)c1cc(Cl)cc([N+](=O)[O-])c1	-2	3	-18	-3	9	-2
C/C(N)=C(/C#N)C(=O)CSc1ncnc2ccccc12	0	5	-2	-2	-6	4
Cc1c(C(=O)OCC(C)C)[nH]c2c1C(=O)CC(c1ccco1)C2 (stereo unspecified)	69*	9	9	3	7	11
CCC[n+]1c2ccccc2cc2ccccc21	1	3	-10	0	55*	7
Cc1ccccc1-c1nnc(SCC(=O)N2CCCC2)o1	0	-1	-2	0	-7	-3
Oc1ccccc1/C=N/Nc1cc(N2CCCC2)nc(N2CCCC2)n1	8	58*	33	8	-30	1
Fc1ccc2c(c1)C(c1ccc(N3CCOCC3)cc1)=NNC(c1cccs1)=N2	2	-15	-7	4	-5	82*
O=C(Nc1nccs1)c1cc(-c2ccccn2)nc2c(Cl)cccc12	0	27	53*	0	-5	-54
O=C(O)c1ccc(N2C(=O)/C(=C/c3ccc(-c4ccc([N+](=O)[O-])cc4)o3)C=C2c2ccccc2)cc1	79*	81*	103*	87*	66*	78*
CC(C)N1CCc2c(sc(NC(=O)c3ccc4ccccc4c3)c2C(N)=O)C1	3	-8	-34	2	-4	/
Cc1ccc(/C=C2\SC(=S)N(Cc3ccccc3)C2=O)o1	4	-19	-3	1	-12	/
O=C1CSC(=S)N1/N=C/c1ccc(O)c(O)c1O	65*	4	10	15	53*	/
CC(=NNC(=S)N1CCN(c2ccccn2)CC1)c1ccccn1	41	-33	-5	9	7	42*
COc1ccc2nc(N3C(=O)CNC3=S)sc2c1	0	-4	7	0	-7	9
O=C(O)CCC(=O)Nc1cc(C(F)(F)F)cc(C(F)(F)F)c1	1	2	44*	1	-5	-4
Cc1ccc(Cl)c(NC(=O)COC(=O)c2nn(-c3ccccc3)cc2O)c1Cl	1	0	10	1	-8	0
SMILES	LMPTP inh	DNMT1 inh	SUMO1-SIM PPI	STEP inh	Scp-1 inhibitor	Rpn11 inh
C=CCOc1ccccc1/C=c1\sc2nc(=O)c(C)nn2c1=O	3	53*	25	3	8	1
COc1ccc2[nH]c3c(c2c1)CCNC3=O	0	-5	4	2	-7	6
O=C(Nc1nc2ccccc2s1)c1cc(-c2ccco2)nc2ccccc12	0	8	13	1	4	-3
O=C(NC1CCCCC1)c1noc2c1CCCCC2	-1	2	2	0	-2	-4
NC(=O)C1CCN(C(=S)c2ccc(-c3ccc(Br)cc3)o2)CC1	-1	-1	-7	95*	-3	0
C#CC(=O)CC1(CN(Cc2ccccc2)C(=O)OC(C)(C)C)CCCCC1	0	54*	4	-1	-4	40*
O=C(CSc1nnc(SCc2ccccc2)s1)N/N=C/c1c[nH]c2ccccc12	12	4	75*	4	-2	-4
O=C(O)c1ccc(S(=O)(=O)/N=C2\C=C(Nc3ccccc3F)C(=O)c3ccccc32)cc1	10	74*	75*	5	-1	5
O=C(CCCN1C(=O)/C(=C\c2ccccc2)SC1=S)Nc1cccc(C(=O)O)c1	1	1	-24	-1	-7	-1
CN(C)CCCN1C(=O)c2cccc3c([N+](=O)[O-])ccc(c23)C1=O	1	69*	-27	-3	-2	-53
Cc1cnc(CN(C)C(=O)C2CCC(=O)N(CCc3ccc(Cl)cc3)C2)[nH]1 (stereo unspecified)	-3	5	40*	-3	/	4
O=C1NC[C@@H](c2ccccc2)OC(=O)[C@@H](Cc2ccc(F)cc2)CC/C=C/C[C@@H]1CC(=O)N(CCO)Cc1ccccc1	1	-7	3	2	-14	5
Cc1cccc2cc(/C=C3\N=C(c4ccccc4)OC3=O)c(N3CCOCC3)nc12	0	-7	-12	6	-2	40*
O=c1cc(-c2ccc(O)cc2)oc2c(O)c(O)c(O)c(O)c12	41	4	-3	2	69*	34
Cc1cc(C)c2cc(CN(Cc3ccco3)C(=S)NCC3CCCO3)c(=O)[nH]c2c1 (stereo unspecified)	1	-5	3	-1	1	1
COCC(C)NC(=S)Nc1ccccc1[N+](=O)[O-] (stereo unspecified)	0	-1	-13	-2	6	-4
CCCCn1c(N)c(S(=O)(=O)c2ccc(C)cc2)c2nc3ccccc3nc21	5	-27	39*	-3	3	18
O=c1[nH]c2ccccc2nc1/C=C/c1ccc(Cl)cc1	-1	-3	13	-2	-9	7
